Results taken from ChEMBL document CHEMBL1926583, “Synthesis and inhibitory activity of thymidine analogues targeting Mycobacterium tuberculosis thymidine monophosphate kinase” (Bioorg Med Chem, 2011).
In brackets after ≈: the same amount, converted by molar mass. Activity calls are given as the source filed them. No cut-off for these calls is given here.

Legend:
Thymidylate kinase [1] = target: T1, Thymidylate kinase (Mycobacterium tuberculosis, UniProt P9WKE1); assay: Competitive inhibition of Mycobacterium tuberculosis TMPK by Lineweaver-Burk analysis
T1 sequence (P9WKE1 whole entry): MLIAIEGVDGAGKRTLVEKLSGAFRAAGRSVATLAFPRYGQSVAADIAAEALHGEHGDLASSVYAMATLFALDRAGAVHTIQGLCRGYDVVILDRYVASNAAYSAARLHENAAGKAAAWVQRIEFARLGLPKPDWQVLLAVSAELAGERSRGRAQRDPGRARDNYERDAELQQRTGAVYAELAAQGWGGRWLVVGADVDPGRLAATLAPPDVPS
How it was run: (§1)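 Coupled spectrophotometric assay at 334 nm (NADH oxidation via pyruvate kinase/lactate dehydrogenase/NDP kinase). Buffer 50 mM Tris-HCl pH 7.4, 50 mM KCl, 2 mM MgCl2, 0.2 mM NADH, 1 mM phosphoenolpyruvate. ATP 0.5 mM and dTMP 0.05 mM held fixed; analogue 0.003–1.5 mM.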

[2] = Selectivity index, ratio of Ki for human TMPK to Ki for Mycobacterium tuberculosis TMPK
[3] = target: T2, Thymidylate kinase (Homo sapiens) (UniProt P23919); assay: Competitive inhibition of human TMPK at 1 mM by Lineweaver-Burk analysis; how it was run: as §1
T2 sequence (whole entry): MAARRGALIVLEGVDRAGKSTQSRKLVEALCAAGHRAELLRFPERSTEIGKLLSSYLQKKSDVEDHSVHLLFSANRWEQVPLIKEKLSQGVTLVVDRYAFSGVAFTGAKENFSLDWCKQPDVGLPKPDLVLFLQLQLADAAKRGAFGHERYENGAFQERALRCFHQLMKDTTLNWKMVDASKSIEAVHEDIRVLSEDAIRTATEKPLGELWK

Thymidylate kinase [4] = target: T3, Thymidylate kinase (Homo sapiens, UniProt P23919); assay: Competitive inhibition of human TMPK by Lineweaver-Burk analysis; how it was run: as §1
T3 sequence (P23919 whole entry): T2 sequence (whole entry)

[5] = Antimycobacterial activity against Mycobacterium bovis BCG 1173P2 after 8 days by resazurin reduction assay; assay type: functional, Mycobacterium bovis BCG str. Pasteur 1173P2; settings: Mycobacterium tuberculosis variant bovis BCG, 192 h
How it was run: (§2)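 M. bovis BCG 1173P2 grown in 7H9 Middlebrook broth with 0.2% glycerol and 0.5% Tween-80. Compounds tested as serial 2-fold dilutions, with bacteria at 10^5 per mL. Incubated at 37 °C in humidified normal air for 8 days. Resazurin 0.01% (wt/vol) then added, followed by overnight incubation at 37 °C. Growth read as the OD difference 570 minus 630 nm (blue-to-pink change).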

[6] = test system: Mycobacterium bovis BCG str. Pasteur 1173P2; assay: Antimycobacterial activity against Mycobacterium bovis BCG 1173P2 at 25 ug/mL after 8 days by resazurin reduction assay; assay type: functional; how it was run: as §2
[7] = target: T2, Thymidylate kinase (Homo sapiens); assay: Competitive inhibition of human TMPK at 0.05 mM by Lineweaver-Burk analysis; how it was run: as §1
[8] = target: T4, Thymidylate kinase (Mycobacterium tuberculosis) (UniProt P9WKE1); assay: Competitive inhibition of Mycobacterium tuberculosis TMPK at 0.05 mM by Lineweaver-Burk analysis; how it was run: as §1
T4 sequence (whole entry): T1 sequence (P9WKE1 whole entry)

SMILES | Ki (Thymidylate kinase [1]) | also measured
Cc1cn([C@H]2C[C@H](n3cc(Cc4ccccc4)nn3)[C@@H](CO)O2)c(=O)[nH]c1=O | 2.7 µM | Ratio Ki [2]: > 100; inhibition [3]: inactive
Cc1cn([C@H]2C[C@H](NC(=S)Nc3ccc(Cl)c(C(F)(F)F)c3)[C@@H](CO)O2)c(=O)[nH]c1=O | 9.9 µM | –
Cc1cn([C@H]2C[C@H](N=[N+]=[N-])[C@@H](CO)O2)c(=O)[nH]c1=S | ≥ 100 µM | –
Cc1cn([C@@H]2C[C@H](N=[N+]=[N-])[C@@H](CO)O2)c(=O)[nH]c1=O | 6 µM | –
Cc1cn([C@H]2C[C@H](n3cc(-c4ccc(Cl)cc4)nn3)[C@@H](CO)O2)c(=O)[nH]c1=O | 2.1 µM | –
Cc1cn([C@H]2C[C@H](NC(=O)Nc3ccc(Cl)c(C(F)(F)F)c3)[C@@H](CO)O2)c(=O)[nH]c1=O | 2.8 µM | Ki (Thymidylate kinase [4]): 95 µM; Ratio Ki [2]: 34
Cc1cn([C@H]2C[C@H](O)[C@@H](Cn3cc(-c4ccc(Cl)cc4)nn3)O2)c(=O)[nH]c1=O | 201 µM | –
Cc1cn([C@H]2C[C@H](Nc3nnnn3-c3ccc(Cl)c(C(F)(F)F)c3)[C@@H](CO)O2)c(=O)[nH]c1=O | 45 µM | –
Cc1cn([C@H]2C[C@H](n3cc(-c4ccccc4)nn3)[C@@H](CO)O2)c(=O)[nH]c1=O | 4.2 µM | –
Cc1cn([C@@H]2C[C@H](O)[C@@H](CNC(=S)Nc3ccc(Cl)c(C(F)(F)F)c3)O2)c(=O)[nH]c1=S | 0.17 µM | Ratio Ki [2]: > 100; MIC99 [5]: 25 µg/mL (≈ 50.5 µM); inhibition [6]: 100%; inhibition [7]: inactive
Cc1cn([C@H]2C[C@H](O)[C@@H](CNc3nnnn3-c3ccc(Cl)c(C(F)(F)F)c3)O2)c(=O)[nH]c1=O | 73 µM | –
Cc1cn([C@@H]2C[C@H](O)[C@@H](Cn3cc(-c4ccc(Cl)cc4)nn3)O2)c(=O)[nH]c1=O | 9 µM | –
Cc1cn([C@@H]2C[C@H](O)[C@@H](CNC(=S)Nc3ccccc3)O2)c(=O)[nH]c1=S | – | MIC99 [5]: > 100 µg/mL; inhibition [8]: inactive
Cc1cn([C@H]2C[C@H](O)[C@@H](CNC(=S)Nc3ccc(Cl)c(C(F)(F)F)c3)O2)c(=O)[nH]c1=O | 14.5 µM | –
Cc1cn([C@H]2C[C@H](n3cc(-c4ccc(Cl)cc4)nn3)[C@@H](CO)O2)c(=O)[nH]c1=S | 15 µM | –
Cc1cn([C@H]2C[C@H](n3nnnc3NCc3ccccc3)[C@@H](CO)O2)c(=O)[nH]c1=O | 2.3 µM | Ratio Ki [2]: > 100; inhibition [3]: inactive
Cc1cn([C@@H]2C[C@H](n3cc(-c4ccc(Cl)cc4)nn3)[C@@H](CO)O2)c(=O)[nH]c1=O | 35 µM | –
